Published values pooled from the literature.
Protocols differ between the studies behind these lines.
ALK: ALK tyrosine kinase receptor (ALK, Homo sapiens, UniProt Q9UM73)
ALK L1196M: ALK tyrosine kinase receptor (ALK, Homo sapiens, UniProt Q9UM73, L1196M)
ALK C1156Y: ALK tyrosine kinase receptor (ALK, Homo sapiens, UniProt Q9UM73, C1156Y)

SMILES	target	observed	action	technique	tested at	measurement	value
CS(=O)(=O)c1ccccc1Nc1nc(Nc2ccnc(CO)c2)ncc1Cl	ALK	enzyme activity	inhibitor	radiometric	1 µM	remaining activity	10.2%
CCCCC(=O)Nc1ccc(-c2ccc3ncn(CCC)c(=O)c3c2)cn1	ALK L1196M	binding	–	competition with immobilised ligand	0.5 µM	remaining binding	100%
COc1ccc2[nH]c3c4[nH]c5ccc(OC)cc5c4c4c(c3c2c1)C(=O)NC4=O	ALK	binding	–	–	1 µM	remaining binding	55%
CO[C@@H]1[C@H](N(C)C(=O)c2ccccc2)C[C@H]2O[C@]1(C)n1c3ccccc3c3c4c(c5c6ccccc6n2c5c31)C(=O)NC4	ALK L1196M	enzyme activity	inhibitor	–	1 µM	inhibition	42%
CN1CCN(C(=O)c2ccc(NC(=O)Nc3ccc(N(C)c4ccnc(Nc5ccc(CS(C)(=O)=O)cc5)n4)cc3)cc2)CC1	ALK C1156Y	binding	–	–	1 µM	remaining binding	64%
N#Cc1ccc(NC(=O)Nc2ccccc2)cc1	ALK	cell-free assay	–	competition with immobilised ligand	25 µM	remaining binding	76%
COc1ccc2oc(-c3ccc4nc(N)oc4c3)c/c(=N\c3ccccc3NC(=O)CCN)c2c1	ALK	binding	–	–	1 µM	remaining binding	106%
Cc1ccc(NC(=O)c2ccnc(C(F)(F)F)c2)cc1-c1cc(OCCO)nc(N2CCOCC2)c1	ALK C1156Y	binding	–	–	1 µM	remaining binding	100%
C#Cc1cnc(Nc2ccnc(CO)c2)nc1Nc1ccccc1S(C)(=O)=NC#N (centres unmarked)	ALK	enzyme activity	inhibitor	radiometric	1 µM	remaining activity	27.6%
C=CC(=O)N1CCC([C@@H]2CCNc3c(C(N)=O)c(-c4ccc(Oc5ccccc5)cc4)nn32)CC1	ALK	cell-free assay	–	–	1 µM	inhibition	5%
CNC(=O)c1ccccc1Nc1nc(Nc2ccc(CO)nc2)ncc1Cl	ALK	enzyme activity	inhibitor	radiometric	1 µM	remaining activity	2.92%
C1=C/COCc2cc(ccc2OCCN2CCCC2)Nc2nccc(n2)-c2cccc(c2)COC/1	ALK C1156Y	binding	–	–	0.1 µM	remaining binding	97%
C#Cc1cnc(Nc2ccc(CO)cc2)nc1Nc1ccccc1C(=O)NC	ALK	enzyme activity	inhibitor	radiometric	1 µM	remaining activity	2.4%
CC#CC(=O)N1CCC[C@H]1c1nc(-c2ccc(C(=O)Nc3ccccn3)cc2)c2c(N)nccn12	ALK L1196M	enzyme activity	inhibitor	–	1 µM	inhibition	11%
